Experimental data: ChEMBL document CHEMBL3044699, “Synthesis and herbicidal activity of N-oxide derivatives” (2000)
Active and inactive are the calls of the source. The rule behind the calls is not given here.

Tests used:
Triticum aestivum [1] = assay: Pre-emergence herbicidal activity against Triticum aestivum (wheat) assessed as reduction in length of the first leaf at 50 mol/ha relative to untreated control; assay type: functional; set-up: scale not given: the % may be the effect or the level left
Procedure, shortened: (§1)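 Wheat was grown in sterilized sand flats at near-neutral pH and treated pre-emergence at 6.4–19.6 kg/ha in acetone-, DMSO- or Tween 80-containing vehicles. Length of first leaf, aerial weight and radicular weight were compared with untreated control and scored 4 (100–80% reduction), 3 (79–50%), 2 (49–20%), 1 (19–1%) or 0 (increase). Atrazine 2.5 kg/ha was the positive control. Duplicate runs; ANOVA.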

Triticum aestivum [2] = assay: Pre-emergence herbicidal activity against Triticum aestivum (wheat) assessed as germination seeds level at 50 mol/ha relative to untreated control; assay type: functional
Procedure, shortened: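 Pre-emergence greenhouse assay on T. aestivum sown in sterilized sand in celled flats, with the medium near neutral pH. Compound was applied in acetone/H₂O, DMSO/H₂O, acetone/DMSO or acetone/DMSO/H₂O/Tween 80 at 6.4–19.6 kg/ha. Percentage of germinated seeds was calculated against untreated control. Atrazine (2.5 kg/ha, 12 mol/ha) was the positive control. Run in duplicate; ANOVA.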

Triticum aestivum [3] = assay: Stimulation of plant growth parameters in Triticum aestivum (wheat) assessed as increase in radicular weight at 50 mol/ha; assay type: functional, organism-based; procedure, shortened: as §1
Triticum aestivum [4] = assay: Pre-emergence herbicidal activity against Triticum aestivum (wheat) assessed as reduction in aerial weight at 50 mol/ha relative to untreated control; assay type: functional; set-up: scale not given: the % may be the effect or the level left; procedure, shortened: as §1
Triticum aestivum [5] = assay: Stimulation of plant growth parameters in Triticum aestivum (wheat) assessed as increase in aerial weight at 50 mol/ha; assay type: functional, organism-based; procedure, shortened: as §1
Triticum aestivum [6] = assay: Pre-emergence herbicidal activity against Triticum aestivum (wheat) assessed as reduction in radicular weight at 50 mol/ha relative to untreated control; assay type: functional; set-up: scale not given: the % may be the effect or the level left; procedure, shortened: as §1
Triticum aestivum [7] = assay: Stimulation of plant growth parameters in Triticum aestivum (wheat) assessed as increase in length of the first leaf at 50 mol/ha; assay type: functional, organism-based
Procedure, shortened: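 Pre-emergence greenhouse whole-plant test on T. aestivum L. Seeds were grown in sterilized sand in celled flats, with the medium near neutral pH. Compound was applied in acetone/H₂O, DMSO/H₂O, acetone/DMSO or acetone/DMSO/H₂O/Tween 80 vehicle, at 6.4–19.6 kg/ha by weight. Length of first leaf was compared with untreated control, with a score of 0 marking an increase. Atrazine at 2.5 kg/ha was the positive control. Run in duplicate and analysed by ANOVA.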

Triticum aestivum [8] = assay: Post-emergence herbicidal activity against Triticum aestivum (wheat) at 50 mol/ha measured 10 days post compound application; assay type: functional, organism-based
Procedure, shortened: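 Post-emergence greenhouse test on T. aestivum, set up identically to the pre-emergence test: sterilized sand flats at near-neutral pH, application at 6.4–19.6 kg/ha in acetone/DMSO/water-based vehicles, and reduction of plant parameters versus untreated control scored on a 0–4 scale. Atrazine 2.5 kg/ha was the positive control. Duplicate; ANOVA.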

Structure (SMILES)	Activity (Triticum aestivum [1])	Activity (Triticum aestivum [2]) [%]	Activity (Triticum aestivum [3])	Activity (Triticum aestivum [4])	Activity (Triticum aestivum [5])	Activity (Triticum aestivum [6])	Activity (Triticum aestivum [7])	Activity (Triticum aestivum [8])
O=Cc1ccc2no[n+]([O-])c2c1 [6-FORMYLBENZO[C][1,2,5]OXADIAZOLE1-OXIDE]	2%	100	Active	1%				
Cc1c(C=O)no[n+]1[O-]	1%	100			Active	1%		
COC(=O)N/N=C/c1ccc2nonc2c1		100	Active		Active		Active	
NC(=S)N/N=C/c1c(-c2ccccc2)no[n+]1[O-]	2%	100			Active	3%		
COC(=O)N/N=C/c1ccc2c(c1)[n+]([O-])c(C)c(C)[n+]2[O-]		100	Active		Active		Active	
O=C(O)c1ccc2no[n+]([O-])c2c1	1%	100		1%		1%		inactive
O=C(Nc1ccc(Cl)cc1)c1ccc2c(c1)no[n+]2[O-]	3%	96		3%		4%		
Cc1c(/C=N/NC(N)=O)no[n+]1[O-]		89		4%		3%		
O=C(c1ccc2c(c1)no[n+]2[O-])N1CCOCC1	3%	100		3%		3%		
O=C(NCCc1ccccc1)N/N=C/c1ccc2c(c1)no[n+]2[O-]	2%	100		2%		2%		
Cc1c(C)[n+]([O-])c2cc(/C=N/NC(=O)NCCc3ccccc3)ccc2[n+]1[O-]		100			Active	1%	Active	
Cc1ccc2no[n+]([O-])c2c1 [6-METHYLBENZO[C][1,2,5]OXADIAZOLE1-OXIDE]	3%	100		3%		3%		
[O-][n+]1onc2ccccc21 [BENZO[C][1,2,5]OXADIAZOLE 1-OXIDE]	inactive	100		inactive		inactive		inactive
COCCNC(=O)c1ccc2c(c1)no[n+]2[O-]	2%	100		1%		1%		
COc1ccc(NCc2c(-c3ccccc3)no[n+]2[O-])cc1	1%	100		1%		1%		
COC(=O)N/N=C/c1ccc2c(c1)no[n+]2[O-]	1%	75		1%		3%		
O=C1c2ccccc2C(=O)N1Cc1c(-c2ccccc2)no[n+]1[O-]		100			Active	1%	Active	
[O-][n+]1onc(-c2ccccc2)c1CNc1ccc(Cl)cc1	1%	100		1%		1%		
[O-][n+]1onc(-c2ccccc2)c1CCl	1%	100		1%		1%		inactive
[O-][n+]1onc(-c2ccccc2)c1CN1CCN(c2ncccn2)CC1	inactive	100		inactive		inactive		inactive
CCCCNC(=O)c1ccc2c(c1)no[n+]2[O-]	3%	46		3%		3%		
COC(=O)N/N=C/c1no[n+]([O-])c1C	3%	15	Active	3%				
[O-][n+]1onc(-c2ccccc2)c1CNc1ccc(Br)cc1	2%	100		1%		1%		
COC(=O)N/N=C/c1c(-c2ccccc2)no[n+]1[O-]	2%	100			Active	2%		
Cc1c(/C=N/NC(N)=S)no[n+]1[O-]		92		4%		4%		
CCCCCCNC(=O)N/N=C/c1no[n+]([O-])c1C	3%	95		4%		3%		
O=Cc1c(-c2ccccc2)no[n+]1[O-]	1%	100			Active	1%		
